These results are taken from ChEMBL document CHEMBL2380280, “Xanthates and trithiocarbonates strongly inhibit carbonic anhydrases and show antiglaucoma effects in vivo” (J Med Chem, 2013).

The structures appear in SMILES notation. Activity calls are given as the source filed them. The rule behind the calls is not given here.

Test [1] deals with Oryctolagus cuniculus. The test can be described thus: Antiglaucoma activity in hypertensive New Zealand albino rabbit model assessed as decrease in carbomer-induced intraocular pressure at 2% administered to eye measured up to 200 to 250 mins by tanometric analysis. The class given is functional, organism-based. The method, boiled down:
(§1)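 Adult male New Zealand albino rabbits, 2−2.5 kg. Glaucoma induced by bilateral anterior-chamber injection of 0.1 mL 0.25% carbomer under im tiletamine/zolazepam plus xilazine anaesthesia. Once IOP was stably raised, drug was instilled into one eye and vehicle into the contralateral eye, three animals per drug. IOP was read by Tono-Pen tonometer after oxybuprocaine drops, before dosing and at 30, 60, 90, 120, 240 and 300 min.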

Test [2] concerns Oryctolagus cuniculus. In words: Antiglaucoma activity in hypertensive New Zealand albino rabbit model assessed as decrease in carbomer-induced intraocular pressure at 2% administered to eye after 50 to 100 mins by tanometric analysis (reference value: 35 to 40 mmHg). It is filed as functional. The essentials:
as §1

Test [3] has as its system Oryctolagus cuniculus. In words: Antiglaucoma activity in normotensive New Zealand rabbit model assessed as decrease in intraocular pressure at 2% administered to eye vitreous by tanometric analysis. It is filed as functional.
Test [4] deals with Carbonic anhydrase 9 (Homo sapiens, UniProt Q16790). In words: Inhibition of recombinant human CA9 transmembrane isoform preincubated for 15 mins by stopped-flow CO2 hydration assay.
In test [5] the target is Carbonic anhydrase 12 (Homo sapiens, UniProt O43570). The test can be described thus: Inhibition of recombinant human CA12 transmembrane isoform preincubated for 15 mins by stopped-flow CO2 hydration assay.
Chain of Carbonic anhydrase 12 (O43570 whole entry, canonical isoform): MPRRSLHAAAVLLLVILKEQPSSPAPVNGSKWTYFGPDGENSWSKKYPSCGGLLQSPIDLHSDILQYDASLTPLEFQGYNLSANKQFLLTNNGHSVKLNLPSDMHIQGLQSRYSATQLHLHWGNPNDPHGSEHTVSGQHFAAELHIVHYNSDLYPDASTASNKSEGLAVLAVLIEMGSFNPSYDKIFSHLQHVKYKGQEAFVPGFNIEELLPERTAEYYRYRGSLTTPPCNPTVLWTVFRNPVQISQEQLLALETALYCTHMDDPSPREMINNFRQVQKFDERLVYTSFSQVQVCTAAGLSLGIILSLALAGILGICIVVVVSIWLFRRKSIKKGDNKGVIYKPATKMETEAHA
For test [6], the target named is Carbonic anhydrase 2 (Homo sapiens, UniProt P00918). In words: Inhibition of recombinant human CA2 cytosolic isoform preincubated for 15 mins by stopped-flow CO2 hydration assay.
For test [7], the target named is Carbonic anhydrase 1 (Homo sapiens, UniProt P00915). The test can be described thus: Inhibition of recombinant human CA1 cytosolic isoform preincubated for 15 mins by stopped-flow CO2 hydration assay.
Chain of Carbonic anhydrase 1 (P00915 whole entry, canonical isoform): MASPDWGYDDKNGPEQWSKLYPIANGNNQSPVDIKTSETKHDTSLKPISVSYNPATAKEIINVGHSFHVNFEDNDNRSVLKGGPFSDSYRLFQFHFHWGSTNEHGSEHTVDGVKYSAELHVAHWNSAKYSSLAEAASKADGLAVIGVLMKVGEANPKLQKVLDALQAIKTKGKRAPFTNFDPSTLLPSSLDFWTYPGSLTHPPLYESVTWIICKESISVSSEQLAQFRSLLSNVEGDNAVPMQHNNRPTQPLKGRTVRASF
The test system of test [8] is Oryctolagus cuniculus. In words: Antiglaucoma activity in hypertensive New Zealand albino rabbit model assessed as decrease in carbomer-induced intraocular pressure at 2% administered to eye after 150 mins by tanometric analysis. The class given is functional, organism-based. The method, boiled down:
as §1

The subject of test [9] is Oryctolagus cuniculus. The test can be described thus: Antiglaucoma activity in normotensive New Zealand rabbit model assessed as decrease in intraocular pressure administered to eye vitreous by tanometric analysis. It is filed as functional, organism-based.
In test [10] the test system is Oryctolagus cuniculus. In words: Antiglaucoma activity in hypertensive New Zealand albino rabbit model assessed as decrease in carbomer-induced intraocular pressure at 2% administered to eye after > 250 mins by tanometric analysis. The class given is functional, organism-based. The essentials:
as §1

In test [11] the test system is Oryctolagus cuniculus. In words: Antiglaucoma activity in hypertensive New Zealand albino rabbit model assessed as decrease in carbomer-induced intraocular pressure at 2% administered to eye after 100 mins by tanometric analysis (reference value: 35 to 40 mmHg). The class given is functional. The essentials: as §1

With `CN(C)CCOCCOC(=S)[S-].[K+]`, the result in test [1] was Active. For the same compound, the Activity is on record as 4 mmHg in [2] and 1 mmHg in [3]. The Ki in test [4] came to 831 nM.
As for `S=C(S)OC1CC2CC1C1CCCC21` (centres undefined), the Ki in [5] turned out to be 835 nM; in [4], 643 nM; in test [6], 6.6 nM; in [7], 63.4 nM.
For `CCCCCCCCOC(=S)S`, the Ki in test [4] was 72.1 nM.
On the same count and under the same terms, in the case of `CC(C)OC(=S)S` it was 531 nM; in that of `CC(C)CCOC(=S)S`, 322 nM.
On the same count and under the same terms, in the case of `S=C(S)OCC12CC3CC(CC(C3)C1)C2` it was 776 nM.
In the case of `S=C(S)OC1CCCC1`, the Ki was 74.7 nM in test [5], 47.2 nM in test [4], 366 nM in test [6] and 532 nM in [7].
In the case of `N#CNC(=S)S`, the Ki in test [4] came to 678 nM.
On to `S=C(S)OCc1ccccc1`, for which the Ki in test [4] amounted to 8.1 nM.
Turning to `CN(C)CCOC(=S)S`, in test [4], the Ki turned out to be 760 nM.
Consider `S=C([S-])OCCc1ccccn1.[K+]`, for which the result in test [1] was Active. Further, the Activity worked out at 4 mmHg in test [2] and 1 mmHg in [3]. For the same compound, the Ki in [4] is 4.3 nM.
Take `CCOC(=S)S`: the Ki in test [4] stood at 566 nM.
Same read-out and setting: in the case of `COC(=S)S` it was 631 nM.
Still for that read-out and setting: the result for `S=C(S)OC1CCCCC1` reads 78.8 nM.
On to `CCN[C@H]1C[C@H](C)S(=O)(=O)c2sc(S(N)(=O)=O)cc21`, for which the outcome in test [8] and in [9] was inactive.
For `CC(C)(C)OC(=O)NCCCCCCOC(=S)S`, in test [4], the Ki turned out to be 765 nM.
The same measure, in the same setting: in the case of `CCCCCOC(=S)S` it was 403 nM.
For the compound `S=C([S-])OCC(c1ccccc1)c1ccccc1.[K+]`, the outcome in [10] and in [1] was Active. Besides, the figures for the Activity in test [11] and in test [3] were 12 mmHg and 1 mmHg, respectively. Besides, in test [4], the Ki is 58 nM.
Consider `S=C(S)SCc1ccccc1`, for which, in [4], the Ki turned out to be 7.8 nM.
With `CC(C)(C)OC(=O)NCCCCOC(=S)[S-].[K+]`, the outcome in [1] was Active. Moreover, the Activity in test [2] stood at 4 mmHg; in test [3], 1 mmHg. In test [4], the Ki turned out to be 622 nM.
For `S=C([S-])OCCC12CC3CC(CC(C3)C1)C2.[K+]`, in that order: “Active”, 4 mmHg, 1 mmHg and 779 nM.
